# From PubChem BioAssay
# FN deposit inh – fibronectin deposition inhibition | AH1F fibroblasts, Alexa488-fibronectin deposition fluorescence, overnight | inhibition, % at 12.6 µM | 350,000 tested, 0.086% active | AID 743247;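 active = mean inhibition across replicates of 30% or more, regardless of how many single replicates reach that level; inconclusive = mean under 30% yet at least half of replicates reach 30%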;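 also: positive control wells lacked labelled fibronectin entirely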
#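 Measured by – fluorescence 485/525 nm · System – AH1F fibroblast monolayer, labelled fibronectin deposition · Amount – 10000 cells per well · Buffer or medium – serum-reduced DMEM (2% serum) · Doses – single dose, pinned · Also added – fluorescent fibronectin at 24 nM final · Schedule – 1 h cell attachment, overnight exposure to compound and label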
# Ecoli rRNA inh – inhibitors of bacterial rRNA selective over humanized ribosomes. E. coli WT GFP vs humanized-ribosome RFP mutants, fluorescence, 24 h; stronger effect = lower value; DMSO median 0, no signal -100. 350,000 tested, 1.6% active. GFP signal change (wild-type ribosome), % (no concentration beside the values);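 active = significant combined selectivity score with lowered wild-type GFP, culture density cut under 30%, mutant RFP and density less affected; inactive = any of these conditions unmet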
# ERp5 inh – blocks human ERp5 reductase activity on insulin; 350,000 tested, 0.05% active; inhibition, % at 9.99 µM; Q15084; AID 651711; ERp5 insulin aggregation, absorbance 650 nm, 90 min;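 active = mean replicate inhibition above about 25%, with every replicate also reaching it, limit read from the data, passing the limit was not always enough; inconclusive = only one of those two criteria met; inactive = neither criterion met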
# Target sequence (Q15084 whole entry, looked up): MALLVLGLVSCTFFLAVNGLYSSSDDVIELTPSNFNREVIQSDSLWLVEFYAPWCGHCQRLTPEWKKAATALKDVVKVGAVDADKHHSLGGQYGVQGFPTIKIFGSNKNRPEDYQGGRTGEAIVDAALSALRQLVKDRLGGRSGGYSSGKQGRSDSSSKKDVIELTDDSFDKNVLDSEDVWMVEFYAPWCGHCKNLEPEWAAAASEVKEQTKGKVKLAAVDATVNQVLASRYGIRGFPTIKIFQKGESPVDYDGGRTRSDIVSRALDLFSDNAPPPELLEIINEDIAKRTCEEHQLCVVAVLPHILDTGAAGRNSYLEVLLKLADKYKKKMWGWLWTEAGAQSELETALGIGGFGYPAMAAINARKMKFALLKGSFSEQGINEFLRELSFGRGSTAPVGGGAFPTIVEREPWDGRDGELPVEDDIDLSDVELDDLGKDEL
# PvdQ acylase – blocks Pseudomonas aeruginosa PvdQ acylase activity; purified PvdQ acylase, fluorescence plate reader; inhibition, % at 10 µM; 340,000 tested, 0.063% active; AID 488965; in the data active = inhibition above about 30%, passing the limit was not always enough; inconclusive = no clear call, values can overlap the other calls;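 also: 0% = vehicle neutral wells and 100% = reference inhibitor wells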
# PDI turbidity – PDI (human) enzyme inhibition; inhibition, % at 10 µM; PDI insulin aggregation turbidity, A650, 90 min; AID 588391; P07237; 350,000 tested, 0.052% active;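 active = mean inhibition across replicates of 30% or more, whatever share of single replicates reach that level; inconclusive = mean inhibition below 30% while every single replicate reaches 30%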
# Env fusion inh – inhibitors of HIV Env-mediated cell fusion; HeLa-JRFL Env/CEM21 cell fusion, luciferase; inhibition, % at 12.3 µM; 360,000 tested, 1.1% active;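 active = mean replicate inhibition score of at least 50 and every replicate individually at or above 50; inconclusive = only one of the two criteria met; inactive = mean below 50 and not all replicates reaching 50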;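 also: 0% = plate neutral controls and 100% = maraviroc near 300 nM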
# AID977621 – growth inhibition of wild-type GFP E. coli, dose response, H69 mutant RFP, cherry-pick | activity change, negative = inhibition at 50 µM | AID 977621 | shares compounds with Ecoli rRNA inh | E. coli wild-type GFP strain growth, fluorescence, 24 h | 1,900 tested, under 10 active;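 active = Wild-type ribosome reporter drop at least double the humanized mutant ribosome reporter drop, growth loss under a set limit; inconclusive = no clear call, values can overlap the other calls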;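 also: wild-type GFP and H69 mutant RFP strains grown together 50/50 in each well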
# AID977628 – growth of wild-type and h24-humanized E. coli strains – h24 mutant RFP vs wild-type GFP, cherry-pick, dose response | E. coli WT GFP strain growth, fluorescence, 24 h | activity change, negative = inhibition at 50 µM | shares compounds with Ecoli rRNA inh | 1,900 tested, under 10 active;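 active = compound lowering the normal-ribosome reporter at least twice as much as the humanized-ribosome reporter, growth loss under a set limit; inconclusive = no clear call, values can overlap the other calls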;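 also: wild-type GFP and h24 humanized RFP strains co-cultured 1 to 1 per well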
# Active calls of the source: *; ? = inconclusive; / = not tested or not shown; [ ] = dose if it differs, or a comment. In the library only some 2.2% were active in any assay of this set; here they are far more common.
SMILES,FN deposit inh,Ecoli rRNA inh,ERp5 inh,PvdQ acylase,PDI turbidity,Env fusion inh,AID977628,others
Cc1nc2ccc(Br)cc2c(=O)n1-c1ccc([N+](=O)[O-])c(C(F)(F)F)c1,-14.3,-19.3*,-8.2,4.5,2.7,7.4,-7.66,AID977621=-10.3
CC1(CCO)CC(C)(CCc2ccccc2)OO1 (stereo unspecified),/,/,0.6,/,/,-22.0[16.7 µM],/,
O=C(c1cc(-c2ccccc2)nc2ccccc12)N1CCC2(CC1)OCCO2,/,-7.8,-5.3,-7.2,-8.4,/,/,
CS(=O)(=O)N1C[C@@H]2C(c3ccccc3)[C@H](C1)N2CC1CC1 (stereo partly specified),-14.7,0.2,/,/,/,/,/,
Cc1ccc(-c2cc(-c3ccccc3)cc(-c3ccccc3)[n+]2-c2ccccc2)cc1,-1.4,-55.5,-3.8,-0.1,-9.3,23.0,/,
CN(C)c1ccc(-[n+]2c(-c3ccccc3)cc(-c3ccccc3)cc2-c2ccccc2)cc1,4.1,-59.0,-6.4,-13.7,5.4,93.9*,/,
N#Cc1cccc(-c2ccc([C@H]3[C@@H](CO)N4CCCCN(C(=O)Cc5ccccc5)C[C@H]34)cc2)c1,/,-0.1,-0.2,/,/,/,/,
CCCC#Cc1ccc([C@@H]2[C@@H](CO)N3CCCCN(C(=O)Cc4ccccn4)C[C@@H]23)cc1,/,6.9,-0.9,/,/,/,/,
Cc1ccc(-c2cc(-c3ccc(C)cc3)[n+](-c3ccc(C(=O)[O-])cc3)c(-c3ccc(C)cc3)c2)cc1,0.7,-21.4*,5.7,8.9,-6.2,10.2,?,
Nc1c(C(=O)NCCN2CCOCC2)c2nc3ccccc3nc2n1Cc1ccccc1,3.9,-35.8*,-2.6,-16.1,1.2,14.2,?,
Nc1c(C(=O)OCc2ccccc2)c2nc3ccccc3nc2n1Cc1cccs1,10.9,/,/,-14.1,1.6,8.9,/,
COc1ccc(CN2CCCC(C(=O)c3cccc(Cl)c3)C2)cc1 (stereo unspecified),0.3,-13.3,-1.7,-27.8,13.6,-6.7,/,
CC=Cc1ccc2n(c1=O)C[C@H]1[C@H](CO)[C@@H](C(=O)N(C)C)[C@@H]2N1C (mixture of isomers),0.2,10.2,-3.2,/,/,/,/,
O=C(c1cccc(Cl)c1)C1CCCN(Cc2cccc3cnccc23)C1 (stereo unspecified),-6.4,-52.0,1.8,-12.2,-6.8,11.9,/,
CSc1ncc(CN2CCCC(C(=O)c3cccc(Cl)c3)C2)cn1 (stereo unspecified),-33.3,-20.9*,-0.6,-9.8,7.5,5.9,-7.57,AID977621=-2.33
CN1CCC(c2c[nH]c3ccccc23)C1 (stereo unspecified),-3.8,-22.6*,0.9,6.1,-6.3,-10.4,?,AID977621=-7.42
CCOC(=O)[C@]12Cc3c(cc(OC)c(OC)c3OC)[C@H]1N(Cc1ccccc1)C(=O)c1ccccc12,0.6,-14.2,3.3,-1.8,-3.0,63.7*,/,
c1ccc(Nc2ccc3ccccc3c2)cc1,/,-24.3*,8.2,-0.4,/,/,-2.19,AID977621=1.9
COc1ccc(C2CN(C)CC2C(=O)c2ccc(C)cc2)cc1Cl (stereo unspecified),/,-27.8*,6.7,-13.6,-0.8,7.5,?,AID977621=?
O=C(Cc1cccnc1)N1CCCCN2[C@H](CO)[C@H](c3ccc(C#CC4CC4)cc3)[C@@H]2C1,/,/,2.3,/,/,/,/,
c1ccc(-c2cc(-c3ccccc3)[n+](-c3ccccc3)c(-c3ccccc3)c2)cc1,3.4,-54.4,-2.5,-7.5,-3.7,80.1*,/,
OC[C@@H]1Nc2ccc(C#Cc3cccnc3)cc2[C@@H]2NCC[C@H]12,8.4,5.2,/,/,/,/,/,
Cc1c(-c2cccc(Cl)c2)nc2ccccc2c1C(=O)N1CCC2(CC1)OCCO2,/,-23.1*,-3.6,-4.1,-1.4,6.0,?,
COC(=O)[C@@H]1[C@@H](CO)[C@@H]2Cn3c(ccc(C4=CCCCC4)c3=O)[C@H]1N2Cc1cccnc1,/,2.2,4.0,/,/,/,/,
C[C@]12CCC(=O)C[C@H]1CC[C@@H]1[C@@H]2CC[C@]2(C)C(=O)CC[C@@H]12,/,-27.0*,3.6,-12.2,/,/,?,
Cc1ccc(-c2cc(-c3ccc(C)cc3)[n+](-c3ccccc3)c(-c3ccc(C)cc3)c2)cc1,/,/,/,-7.2,0.3,/,/,
CCC(C)OC(=O)c1c(N)n(Cc2cccs2)c2nc3ccccc3nc12 (stereo unspecified),/,/,/,-2.9,6.3,61.2*,/,
COC(=O)[C@H]1[C@H](CO)[C@H]2Cn3c(ccc(C4=CCCC4)c3=O)[C@@H]1N2S(=O)(=O)c1cn(C)cn1,/,1.7,-7.2,/,/,/,/,
Nc1c(C(=O)NCCc2ccccc2)c2nc3ccccc3nc2n1CCN1CCOCC1,/,/,/,-7.2,12.0,/,/,
O=C(c1ccc(Cl)cc1)C1CCCN(Cc2cccc3cnccc23)C1 (stereo unspecified),-10.1,-24.8*,?,-6.3,-5.9,33.9,?,
